ChEMBL document CHEMBL4715736, “Identification of anticancer agents based on the thieno[2,3-b]pyridine and 1H-pyrazole molecular scaffolds” (2016)

Legend:
Type in all cases: functional
NCI-H23 [1] = experiment: Growth inhibition of human NCI-H23 cells assessed as cell growth at 100 uM incubated for 48 hrs by sulforhodamine B assay relative to control; conditions: read-out: Activity
NCI-H23 [2] = experiment: Growth inhibition of human NCI-H23 cells incubated for 48 hrs by sulforhodamine B assay
How it was run: (§1)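 NCI60 panel at the NCI Developmental Therapeutics Program. Only compounds active in the 10 µM screen went to dose-response testing. GI50, the concentration giving 50% of maximal inhibition of proliferation, and TGI, the concentration giving total growth inhibition, were derived from the dose-response curves.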

A498 = experiment: Growth inhibition of human A498 cells assessed as cell growth at 100 uM incubated for 48 hrs by sulforhodamine B assay relative to control; conditions: read-out: Activity
How it was run: (§2)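 NCI Developmental Therapeutics Program NCI60 panel. Compounds that were active in the 10 µM one-dose screen went on to dose–response testing. Growth at each concentration is expressed relative to untreated control (100%). GI50 (concentration giving 50% of maximal inhibition of proliferation) and TGI (concentration giving total growth inhibition) were derived from the curves.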

NCI-H322M = experiment: Growth inhibition of human NCI-H322M cells incubated for 48 hrs by sulforhodamine B assay; conditions: for CC50: read-out: LC50 (the source's name); how it was run: as §1
UACC-257 = experiment: Growth inhibition of human UACC-257 cells incubated for 48 hrs by sulforhodamine B assay
How it was run: (§3)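 NCI DTP 60-line human tumour panel. Dose-response curves were run only for ligands active in the initial 10 µM screen. GI50 (concentration giving 50% of maximal inhibition of proliferation) and TGI (concentration giving total growth inhibition) were derived from these curves.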

Hs-578T [3] = experiment: Growth inhibition of human Hs-578T cells assessed as cell growth at 0.1 uM incubated for 48 hrs by sulforhodamine B assay relative to control; conditions: read-out: Activity
SF-539 = experiment: Growth inhibition of human SF-539 cells incubated for 48 hrs by sulforhodamine B assay; conditions: for CC50: read-out: LC50 (the source's name); how it was run: as §3
SK-OV-3 = experiment: Growth inhibition of human SK-OV-3 cells assessed as cell growth at 1 uM incubated for 48 hrs by sulforhodamine B assay relative to control; conditions: read-out: Activity
CCRF-CEM [4] = experiment: Growth inhibition of human CCRF-CEM cells incubated for 48 hrs by sulforhodamine B assay; how it was run: as §2
UACC-62 = experiment: Growth inhibition of human UACC-62 cells assessed as cell growth at 0.1 uM incubated for 48 hrs by sulforhodamine B assay relative to control; conditions: read-out: Activity
MCF7 = experiment: Growth inhibition of human MCF7 cells assessed as cell growth at 100 uM incubated for 48 hrs by sulforhodamine B assay relative to control; conditions: read-out: Activity
SF-295 = experiment: Growth inhibition of human SF-295 cells assessed as cell growth at 1 uM incubated for 48 hrs by sulforhodamine B assay relative to control; conditions: read-out: Activity
RPMI-8226 = experiment: Growth inhibition of human RPMI-8226 cells assessed as cell growth at 100 uM incubated for 48 hrs by sulforhodamine B assay relative to control; conditions: read-out: Activity
NCI-H226 = experiment: Growth inhibition of human NCI-H226 cells incubated for 48 hrs by sulforhodamine B assay; conditions: for CC50: read-out: LC50 (the source's name); how it was run: as §1
MDA-MB-435 [5] = experiment: Growth inhibition of human MDA-MB-435 cells assessed as cell growth at 0.01 uM incubated for 48 hrs by sulforhodamine B assay relative to control; conditions: read-out: Activity
LOX IMVI = experiment: Growth inhibition of human LOX IMVI cells assessed as cell growth at 0.1 uM incubated for 48 hrs by sulforhodamine B assay relative to control; conditions: read-out: Activity
OVCAR-5 [6] = experiment: Growth inhibition of human OVCAR-5 cells assessed as cell growth at 100 uM incubated for 48 hrs by sulforhodamine B assay relative to control; conditions: read-out: Activity
PC-3 = experiment: Growth inhibition of human PC-3 cells assessed as cell growth at 1 uM incubated for 48 hrs by sulforhodamine B assay relative to control; conditions: read-out: Activity
SW-620 = experiment: Growth inhibition of human SW-620 cells assessed as cell growth at 100 uM incubated for 48 hrs by sulforhodamine B assay relative to control; conditions: read-out: Activity
RXF 393 = experiment: Growth inhibition of human RXF 393 cells assessed as cell growth at 1 uM incubated for 48 hrs by sulforhodamine B assay relative to control; conditions: read-out: Activity
CAKI-1 = experiment: Growth inhibition of human CAKI-1 cells assessed as cell growth at 0.1 uM incubated for 48 hrs by sulforhodamine B assay relative to control; conditions: read-out: Activity; how it was run: as §2
SK-MEL-2 [7] = experiment: Growth inhibition of human SK-MEL-2 cells assessed as cell growth at 0.1 uM incubated for 48 hrs by sulforhodamine B assay relative to control; conditions: read-out: Activity
KM12 = experiment: Growth inhibition of human KM12 cells assessed as cell growth at 100 uM incubated for 48 hrs by sulforhodamine B assay relative to control; conditions: read-out: Activity
SN12C = experiment: Growth inhibition of human SN12C cells assessed as cell growth at 100 uM incubated for 48 hrs by sulforhodamine B assay relative to control; conditions: read-out: Activity
K562 = experiment: Growth inhibition of human K562 cells assessed as cell growth at 1 uM incubated for 48 hrs by sulforhodamine B assay relative to control; conditions: read-out: Activity
BT-549 [8] = experiment: Growth inhibition of human BT-549 cells incubated for 48 hrs by sulforhodamine B assay; conditions: for CC50: read-out: LC50 (the source's name); how it was run: as §2
OVCAR-5 [9] = experiment: Growth inhibition of human OVCAR-5 cells incubated for 48 hrs by sulforhodamine B assay; conditions: for CC50: read-out: LC50 (the source's name); how it was run: as §3
MDA-MB-435 [10] = experiment: Growth inhibition of human MDA-MB-435 cells assessed as cell growth at 0.1 uM incubated for 48 hrs by sulforhodamine B assay relative to control; conditions: read-out: Activity
TK-10 [11] = experiment: Growth inhibition of human TK-10 cells assessed as cell growth at 100 uM incubated for 48 hrs by sulforhodamine B assay relative to control; conditions: read-out: Activity
BT-549 [12] = experiment: Growth inhibition of human BT-549 cells assessed as cell growth at 100 uM incubated for 48 hrs by sulforhodamine B assay relative to control; conditions: read-out: Activity
TK-10 [13] = experiment: Growth inhibition of human TK-10 cells incubated for 48 hrs by sulforhodamine B assay; conditions: for CC50: read-out: LC50 (the source's name); how it was run: as §3
CCRF-CEM [14] = experiment: Growth inhibition of human CCRF-CEM cells assessed as cell growth at 100 uM incubated for 48 hrs by sulforhodamine B assay relative to control; conditions: read-out: Activity; how it was run: as §2
SK-MEL-2 [15] = experiment: Growth inhibition of human SK-MEL-2 cells assessed as cell growth at 100 uM incubated for 48 hrs by sulforhodamine B assay relative to control; conditions: read-out: Activity
Hs-578T [16] = experiment: Growth inhibition of human Hs-578T cells assessed as cell growth at 100 uM incubated for 48 hrs by sulforhodamine B assay relative to control; conditions: read-out: Activity
HCT-15 = experiment: Growth inhibition of human HCT-15 cells assessed as cell growth at 100 uM incubated for 48 hrs by sulforhodamine B assay relative to control; conditions: read-out: Activity

For Cc1cc(C)c(NC(=O)c2sc3nc4c(cc3c2N)CN(Cc2ccccc2)CC4)c(C)c1, the growth at 100 µM (NCI-H23 [1]) was 13%, the GI50 (NCI-H23 [2]) was 4.51 µM and the LC50 (50% lethal concentration) (NCI-H23 [2]) was > 100 µM. For the same molecule, the TGI (NCI-H23 [2]) was > 100 µM, the growth at 100 µM (A498) was -2% and the GI50 (NCI-H322M) was 8.65 µM. The TGI (NCI-H322M) was > 100 µM, the CC50 (NCI-H322M) was > 100 µM and the GI50 (UACC-257) was 6.71 µM. For the same molecule, the LC50 (concentration killing 50% of cells) (UACC-257) was > 100 µM, the TGI (UACC-257) was > 100 µM and the growth at 0.1 µM (Hs-578T [3]) was 91%. For the same molecule, the GI50 (SF-539) was 2.44 µM, the TGI (SF-539) was 7.79 µM and the CC50 (SF-539) was > 100 µM. For the same molecule, the growth at 1 µM (SK-OV-3) was 88%, the GI50 (CCRF-CEM [4]) was 3.16 µM and the LC50 (CCRF-CEM [4]) was > 100 µM. The TGI (CCRF-CEM [4]) was 59.7 µM, the growth at 0.1 µM (UACC-62) was 97% and the growth at 100 µM (MCF7) was -8%. For the same molecule, the growth at 1 µM (SF-295) was 66%, the growth at 100 µM (RPMI-8226) was -11% and the GI50 (NCI-H226) was 4.69 µM. For the same molecule, the TGI (NCI-H226) was > 100 µM, the CC50 (NCI-H226) was > 100 µM and the growth at 0.01 µM (MDA-MB-435 [5]) was 92%. For the same molecule, the growth at 0.1 µM (LOX IMVI) was 105%, the growth at 100 µM (OVCAR-5 [6]) was 14% and the growth at 1 µM (PC-3) was 75%. For the same molecule, the growth at 100 µM (SW-620) was -43%, the growth at 1 µM (RXF 393) was 78% and the growth at 0.1 µM (CAKI-1) was 90%. For the same molecule, the growth at 0.1 µM (SK-MEL-2 [7]) was 113%, the growth at 100 µM (KM12) was -9% and the growth at 100 µM (SN12C) was 12%. For the same molecule, the growth at 1 µM (K562) was 47%, the GI50 (BT-549 [8]) was 4.05 µM and the TGI (BT-549 [8]) was 57.6 µM. For the same molecule, the CC50 (BT-549 [8]) was > 100 µM, the GI50 (OVCAR-5 [9]) was 12.5 µM and the TGI (OVCAR-5 [9]) was > 100 µM. For the same molecule, the CC50 (OVCAR-5 [9]) was > 100 µM, the growth at 0.1 µM (MDA-MB-435 [10]) was 96% and the growth at 100 µM (TK-10 [11]) was 5%. The growth at 100 µM (BT-549 [12]) was -9%, the GI50 (TK-10 [13]) was 5.06 µM and the TGI (TK-10 [13]) was > 100 µM. For the same molecule, the CC50 (TK-10 [13]) was > 100 µM, the growth at 100 µM (CCRF-CEM [14]) was -3% and the growth at 100 µM (SK-MEL-2 [15]) was 6%. For the same molecule, the growth at 100 µM (Hs-578T [16]) was -3% and the growth at 100 µM (HCT-15) was 4%.

For Cc1cccc(NC(=O)c2sc3nc4c(cc3c2N)C(=O)CCC4)c1, the growth at 100 µM (NCI-H23 [1]) was 12%, the GI50 (NCI-H23 [2]) was 0.481 µM and the LC50 (50% lethal concentration) (NCI-H23 [2]) was > 100 µM. The TGI (NCI-H23 [2]) was ≥ 100 µM, the growth at 100 µM (A498) was -53% and the TGI (NCI-H322M) was > 100 µM. For the same molecule, the CC50 (NCI-H322M) was > 100 µM, the GI50 (UACC-257) was ≥ 0.148 µM and the LC50 (concentration killing 50% of cells) (UACC-257) was > 100 µM. The TGI (UACC-257) was > 100 µM, the growth at 0.1 µM (Hs-578T [3]) was 76% and the GI50 (SF-539) was 0.167 µM. The TGI (SF-539) was 0.462 µM, the CC50 (SF-539) was ≥ 100 µM and the growth at 1 µM (SK-OV-3) was 7%. The LC50 (CCRF-CEM [4]) was > 100 µM, the TGI (CCRF-CEM [4]) was > 100 µM and the growth at 0.1 µM (UACC-62) was 72%. For the same molecule, the growth at 100 µM (MCF7) was -56%, the growth at 1 µM (SF-295) was 9% and the growth at 100 µM (RPMI-8226) was 21%. For the same molecule, the GI50 (NCI-H226) was 1.09 µM, the TGI (NCI-H226) was > 100 µM and the CC50 (NCI-H226) was > 100 µM. It also gave a growth at 0.01 µM (MDA-MB-435 [5]) of 87%, a growth at 0.1 µM (LOX IMVI) of 91% and a growth at 100 µM (OVCAR-5 [6]) of -20%. For the same molecule, the growth at 1 µM (PC-3) was 29%, the growth at 100 µM (SW-620) was 3% and the growth at 1 µM (RXF 393) was -16%. It also gave a growth at 0.1 µM (CAKI-1) of 73%, a growth at 0.1 µM (SK-MEL-2 [7]) of 70% and a growth at 100 µM (KM12) of -58%. The growth at 100 µM (SN12C) was -33%, the growth at 1 µM (K562) was 21% and the TGI (BT-549 [8]) was ≥ 100 µM. For the same molecule, the CC50 (BT-549 [8]) was > 100 µM, the TGI (OVCAR-5 [9]) was ≥ 100 µM and the CC50 (OVCAR-5 [9]) was > 100 µM. For the same molecule, the growth at 0.1 µM (MDA-MB-435 [10]) was 4%, the growth at 100 µM (TK-10 [11]) was -23% and the growth at 100 µM (BT-549 [12]) was -11%. For the same molecule, the GI50 (TK-10 [13]) was > 100 µM, the TGI (TK-10 [13]) was ≥ 100 µM and the CC50 (TK-10 [13]) was > 100 µM. The growth at 100 µM (CCRF-CEM [14]) was -7%, the growth at 100 µM (SK-MEL-2 [15]) was -74% and the growth at 100 µM (Hs-578T [16]) was -48%. It also gave a growth at 100 µM (HCT-15) of 5%.
